The values that follow come from the EternaBench riboswitch data.

The test system of the data set is MS2 coat protein. Description: apparent Kd, MS2 coat protein; higher = weaker binding; RNA-MaP array. The method in brief:
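Fluorescently labeled MS2 coat protein, from 1.5 nM to 3 μM, was incubated at room temperature with designed RNAs transcribed on an Illumina sequencing chip from sequenced DNA templates. Times ran from 0.8–1.5 h at the lowest concentrations to 10–20 min at the highest, in Tris-HCl pH 7.5 buffer with KCl, MgCl2, BSA, DTT, tRNA and Tween20, with or without input ligand. Each apparent Kd is the median of per-cluster binding-curve fits, and designs with fewer than 10 measured clusters were excluded.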

The mark [1] stands for this setting: designed as: ON switch for flavin mononucleotide, no ligand.
Setting [2] is: ligand present: flavin mononucleotide, designed as: ON switch for flavin mononucleotide.
Where [3] appears, read: designed as: OFF switch for flavin mononucleotide, no ligand.
[4] abbreviates: ligand present: flavin mononucleotide, designed as: OFF switch for flavin mononucleotide.
The mark [5] stands for this setting: designed as: ON switch for theophylline, no ligand.
[6] abbreviates: ligand present: theophylline, designed as: ON switch for theophylline.
Setting [7] is: ligand present: theophylline, designed as: OFF switch for theophylline.

As for “GACGAACAUGAGGAUCACCCAUGUUAACCGAUCACCACGUUCAGAAGGAGGGACAUAACGAGCACCUAGGAUAUGACCAAACAC”, the “apparent Kd” value is 24.2 nM under setting [1] and 14.1 nM under setting [2]. For the sequence “CCCAGGAUUCAAGGAUAUCGCAAUGAACAUGAGGAUCACCCAUGUUUCUACCCCUCAGCGCACGGCGAGAAGGUGACUUUAGCG”, the “apparent Kd” value under setting [3] was determined as 12.8 nM and the “apparent Kd” value under setting [4] worked out at 12.3 nM. In the case of “ACCUUACAUGAGGAUCACCCAUGUCGUGAUACCAGAAACCACGUAUUCCCUUGGCAGCACACCCGUGAUGAGAUUGUCGGUUUUG”, the “apparent Kd” value runs as follows: under setting [5], 57.4 nM; under setting [6], 88 nM. For the sequence “CGAUUACAUGAGGAUCACCCAUGUCAGGAUAUAAUUUGCACAGCCGGGCAGGCCGUGGUUAGAAGGGACGUACA”, the “apparent Kd” value runs as follows: under setting [3], 9.09 nM; under setting [4], 8.75 nM. In the case of “ACAUAUUCCAGAGGAUAUUGUGGUAUCCAGUUAAGGAGAUCUUACAUGAGGAUCACCCAUGUGGACAAGAAGGCUGAACGCUCC”, the “apparent Kd” value under setting [1] worked out at 21.6 nM and the “apparent Kd” value under setting [2] was 14.7 nM. The corresponding values for “UAGCAGUUCACAGGAUAUAGUUUGCGAUAAGUUUAUUUAUGAGAGACAUGAGGAUCACCCAUGUACUAGAAGGGUGAGAAAUAA” are 461 nM and 130 nM.

Turning to “GUAACGGAAGGAUAUACGCUUUAAUGGACAGGUUCGAUGGCACAUGAGGAUCACCCAUGUAGAAGGUCCCUAAA”, the “apparent Kd” value came to 10.8 nM under setting [3] and 13.4 nM under setting [4].

In the case of “GAUCUCCGCGAGAAGGCUGAGCGGUCACUAGCCAGAGGAUAUCGUCACGCGCAGGGAAAACAUGAGGAUCACCCAUGUGUAAGU”, the “apparent Kd” value reads like this: under setting [3], 10.7 nM; under setting [4], 10.6 nM.

Consider “CCGGCGCGAUUAUGGGUUUGCUUUUACGAUACCAGCCGCGUUCCGGGCCCUUGGCAGCGUGUAACAUGAGGAUCACCCAUGUUCA”, for which the “apparent Kd” value under setting [7] was found to be 13.2 nM. For the sequence “GACAUAUGCUAUGCGCAGGCUACCCUCAGCCGAGGACCGGUACGGCCGCCACUCGUACUACCACAUGAGGAUCACCCAUGUUAUC”, the “apparent Kd” value by setting is: (designed as: OFF switch for tryptophan, no ligand) 17.2 nM; (ligand present: tryptophan, designed as: OFF switch for tryptophan) 18.2 nM. For “CGCCUACAGGUGUACUAUUGUGGUGAAGAUACCAGAUAGCCCAAUAUCCCUUGGCAGCUUCAGACAUGAGGAUCACCCAUGUAUC”, the “apparent Kd” value by setting is: (designed as: OFF switch for theophylline, no ligand) 15.5 nM; under setting [7], 27.6 nM.

On to “CACUAUGAGGUCGAUACCAGUACUGAGUUGUACAUGAGGAUCACCCAUGUAAAUGUUCGCUACCCUUGGCAGCGAUAACAUUGCA”, for which the “apparent Kd” value is, setting by setting: under setting [5], 430 nM; under setting [6], 554 nM. Turning to “UGAAAUUUGGAGAAGGGACGCACGUGGUAGUGGCUACAUGAGGAUCACCCAUGUUAAUUGAUCAGUCAGGAUAUCCGGUUGUUC”, the “apparent Kd” value reads like this: under setting [3], 18.1 nM; under setting [4], 22.1 nM. For the sequence “GAACAAUGCCUAGGAUAUCUUACGAUUGAAAACAGAGAAGGAGGGACCGAACAUGAGGAUCACCCAUGUAGAUGUGGGACGUGG”, the “apparent Kd” value by setting is: under setting [3], 77.2 nM; under setting [4], 84.5 nM. Turning to “UAUAAGGGUCAGAAGGCAGUGGCGCAGAAUGACUGAGGAUAUGAUAACCGGUAAUUUAACAUGAGGAUCACCCAUGUCUACAAC”, the “apparent Kd” value by setting is: under setting [1], 11.7 nM; under setting [2], 10.2 nM. As to “AGUCUUCUCGUAAGGAUAUUUAGGAAUUCAUCUCCAAAGAAGGUACAUGAGGAUCACCCAUGUGAAGGGCUUUU”, the “apparent Kd” value reads like this: under setting [3], 12.8 nM; under setting [4], 24.8 nM.

On to “UCCGCGGAGACGGCCGCCACUGAGUGAGAAGUCGUGCUCUAACUACAUGAGGAUCACCCAUGUCCCAGGACCGGGUCGAAGUGUU”, for which the “apparent Kd” value reads like this: (designed as: ON switch for tryptophan, no ligand) 214 nM; (ligand present: tryptophan, designed as: ON switch for tryptophan) 103 nM. Consider “UAUACUACUGAGGAUAUCCAAUCCCAGAAACAAGGAGAAGGCAGUACAUGAGGAUCACCCAUGUUCCUCGACAU”, for which the “apparent Kd” value was 43.1 nM under setting [3] and 127 nM under setting [4]. For the sequence “CGUGAUCGCAGAAAGGAUAUUUGGCCUGUAACAUGAGGAUCACCCAUGUUCAAAUGUGACUUACUAAAGAAGGUUCGAAGAUCCAA”, the “apparent Kd” value is 7.23 nM under setting [1] and 7.11 nM under setting [2].

In the case of “AGCCCACAUGAGGAUCACCCAUGUACUUGGUCCUCAGGAUAUCUAGUUCCAUAUUACAAAAGAGAAGGGAGGAUUG”, the “apparent Kd” value was found to be 110 nM under setting [1] and 14.6 nM under setting [2]. “UGCCAGGCACAGAAGGUAGCGUGUCCUCAAGACAUGAGGAUCACCCAUGUGGAAAGAUUAAGACCUAAGGAUAUGUGUAUCACC”: the “apparent Kd” value runs as follows: under setting [3], 143 nM; under setting [4], 93.9 nM. For the sequence “CUUCUUCGUGCAGGAUAUAAGGGAACACGAUGACAUGAGGAUCACCCAUGUUCUAUAAGCAGGCUUUAGAAGGGCAUUUUGGAU”, the “apparent Kd” value under setting [1] is 27.1 nM and the “apparent Kd” value under setting [2] turned out to be 20.1 nM. As to “UUACUACAUGAGGAUCACCCAUGUGAAAAUUAAACGAAAAGUUAGGAUAUGAAUGGAAAUGCACCUCAGAAGGAACGCGACAAG”, the “apparent Kd” value turned out to be 18.4 nM under setting [1] and 16.9 nM under setting [2]. On the same counts, the results for “UGAAUACAUGAGGAUCACCCAUGUUACGACCUCACAGGAUAUCAGAUAAAGGCUCUCAUCUGAGAAGGGUGGCUCC” are 63.3 nM and 38.8 nM.
